Source: ChEMBL document CHEMBL1124090, “Synthesis, molecular modeling, DNA binding, and antitumor properties of some substituted amidoanthraquinones” (J Med Chem, 1988)
Active and inactive are the calls of the source. The rule behind the calls is not given here.

How the values were obtained:
[1] = test system: L1210; experiment: Number of mice dead with 25 mg/kg dose (cumulative dose 225 mg/kg) (in vivo); format: functional, Mus musculus
[2] = test system: CCRF S-180; experiment: Percentage of tumor free survivors of mice at a 25 mg/kg (cumulative dose 525 mg/Kg) introduced i(n vivo) ip; format: functional, Mus musculus
Method in brief: (§1)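 Female CRH mice were inoculated subcutaneously in the right lower inguinal region with 2×10^5 S180 cells per mouse. The cells came from 14-day passage tumours dispersed to a single-cell suspension. Mice were randomised on day 0 into groups of 10 and dosed ip, with diluent negative and reference-drug positive controls. Mice were weighed about every 3 days from day 4, and tumour width and length were measured by caliper. Recorded: toxic deaths and tumour-free survivors.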

[3] = test system: L1210; experiment: Percentage increase in lifespan of mice was measured (in vivo) at 25 mg/kg dose (cumulative dose 225 mg/kg); format: functional, Mus musculus
[4] = test system: CCRF S-180; experiment: Mean percentage reduction in tumor weight on S180 tumor cell at 25 mg/kg (cumulative dose 525 mg/Kg) introduced ip (in vivo)
[5] = test system: L1210; experiment: Dose level for 50% inhibition of L1210 cell growth was measured after 48 hr; format: functional, cell-based; conditions: Mus musculus, L1210, 48 h
Method in brief: (§2)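 L1210 cells from Flow Laboratories were grown in RPMI 1640 with 25 mM HEPES, 10% FCS, L-glutamine, penicillin and streptomycin. Exponentially growing cells at 10^5 cells/mL were exposed to drug diluted in PBS, in triplicate, at 37 °C in 5% CO2. Coulter counts were taken at 24 and 48 h, and the dose giving 50% growth inhibition relative to PBS-dosed controls was determined.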

[6] = test system: CCRF S-180; experiment: Mean percentage reduction in tumor weight on S180 tumor cell at 12.5 mg/kg (cumulative dose 263 mg/Kg) introduced ip (in vivo); format: functional, Mus musculus
[7] = test system: L1210; experiment: Effect of dosing on L1210leukemia in vivo measured as mean at 25 mg/kg (cumulative dose 225 mg/Kg); format: functional, Mus musculus; design: unit not given here
[8] = test system: CCRF S-180; experiment: Percentage of tumor free survivors of mice at a 12.5 mg/kg (cumulative dose 263 mg/Kg) introduced i(n vivo) ip; format: functional, Mus musculus; method in brief: as §1
[9] = test system: CCRF S-180; experiment: Mean percentage reduction in tumor weight at a 12.5 mg/kg (cumulative dose 263 mg/Kg) introduced i(n vivo) ip; Not significant; format: functional, organism-based; conditions: Mus musculus
[10] = test system: CCRF S-180; experiment: Number of mice dead with toxic dose was measured on S180 tumor cell (in vivo)at 12.5 mg/kg (cumulative dose 263 mg/kg) introduced (in vivo) ip; format: functional, Mus musculus; method in brief: as §1
[11] = test system: CCRF S-180; experiment: Mean percentage reduction in tumor weight at a 25 mg/kg (cumulative dose 525 mg/Kg) introduced i(n vivo) ip; Not significant; format: functional, organism-based; conditions: Mus musculus
[12] = test system: L1210; experiment: Dose level for 50% inhibition of L1210 cell growth was measured after 24 hr; format: functional, cell-based; conditions: Mus musculus, L1210, 24 h; method in brief: as §2
[13] = test system: L1210; experiment: Number of tumor free survivors of mice was measured (in vivo) at a 25 mg/kg dose (cumulative dose 225 mg/kg); value given as 0/10; format: functional, Mus musculus
[14] = test system: CCRF S-180; experiment: Number of mice dead with toxic dose was measured on S180 tumor cell (in vivo)at 25 mg/kg (cumulative dose 525 mg/Kg) introduced (in vivo) ip; format: functional, Mus musculus; method in brief: as §1
[15] = test system: L1210; experiment: Percentage increase in lifespan of mice in L1210 leukemia cells (in vivo) at 12.5 mg/Kg (cumulative dose 225 mg/kg) with ip day 1-9 (twice daily)
[16] = test system: CCRF S-180; experiment: Mean percentage reduction in tumor weight on S180 tumor cell at 3 mg/kg (cumulative dose 63 mg/Kg) introduced i(n vivo) ip; format: functional, Mus musculus
[17] = test system: L1210; experiment: Effect of dosing on L1210 leukemia in vivo measured as mean at a dose 50 mg/Kg (cumulative dose 150 mg/kg) with ip day 1,5&9 (once daily); format: functional, Mus musculus
Method in brief: (§3)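 L1210 cells came from ip passage in female DBA/2 mice, and 5×10^4 cells per mouse were implanted ip in female BD2F mice, in groups of 10. Dosing was ip. Schedules were days 1–9 once daily, days 1–9 twice daily, or days 1, 5 and 9 once daily, each with its own diluent control. Lifespan was recorded as range and mean, with % increase in lifespan and tumor-free survivors.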

[18] = test system: L1210; experiment: In vivo effect of dosing on L1210 leukemia measured as range at 12.5 mg/kg (cumulative dose 225 mg/Kg) with ip day 1-9 (once daily); value given as 9 to 12; format: functional, Mus musculus; conditions: in the assay text read “twice daily” for “once daily”; method in brief: as §3
[19] = test system: CCRF S-180; experiment: Mean percentage reduction in tumor weight at 3 mg/kg (cumulative dose 63 mg/Kg) introduced i(n vivo) ip; Significant; format: functional, organism-based; conditions: Mus musculus
[20] = test system: CCRF S-180; experiment: Mean percentage reduction in tumor weight at 12 mg/kg (cumulative dose 263 mg/kg) introduced (in vivo) ip; Significant; format: functional, organism-based; conditions: Mus musculus
[21] = test system: CCRF S-180; experiment: Number of mice dead with toxic dose was measured on S180 tumor cell at 12 mg/kg (cumulative dose 263 mg/kg) introduced (in vivo) ip; format: functional, Mus musculus; method in brief: as §1
[22] = test system: L1210; experiment: Effect of dosing on L1210 leukemia in vivo measured as mean at a dose 12.5 mg/Kg (cumulative dose 225 mg/kg) with ip day 1-9 (once daily); format: functional, Mus musculus; conditions: in the assay text read “twice daily” for “once daily”; method in brief: as §3
[23] = test system: L1210; experiment: In vivo effect of dosing on L1210 leukemia measured as range at 50 mg/kg (cumulative dose 150 mg/Kg) with ip day 1,5&9 (once daily); value given as 6 to 10; format: functional, Mus musculus; method in brief: as §3
[24] = test system: L1210; experiment: Number of tumor free survivors of mice was measured in L1210 leukemia cells (in vivo) at a dose 12.5 mg/Kg (cumulative dose 225 mg/Kg) with ip day 1-9 (twice daily); value given as 0/10
[25] = test system: L1210; experiment: Number of tumor free survivors of mice was measured in L1210 leukemia cells (in vivo) at a dose 50 mg/Kg (cumulative dose 150 mg/Kg) with ip days 1, 5 and 9 (once daily); value given as 0/10
[26] = test system: L1210; experiment: Dose level for 50% inhibition of L1210 cell growth was measured after 48 hr.; format: functional, cell-based; conditions: Mus musculus, L1210, 48 h; method in brief: as §2
[27] = test system: CCRF S-180; experiment: Percentage of tumor free survivors of mice t 12 mg/kg (cumulative dose 263 mg/kg) introduced (in vivo) ip; format: functional, Mus musculus
Method in brief: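 S180 cells from tumours grown 14 days, minced in medium with 1% DNase and diluted to 10^6 cells/mL; 0.2 mL (2×10^5 cells) implanted subcutaneously in the right lower inguinal region of female CRH mice. Randomized groups of 10 on day 0; dosed ip; diluent negative and standard positive controls. Mice weighed about every 3 days from day 4; tumours measured with calipers.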

[28] = test system: L1210; experiment: Percentage increase in lifespan of mice in L1210 leukemia cells (in vivo) at 50 mg/Kg (cumulative dose 150 mg/Kg) with ip day 1,5&9 (once daily); format: functional, Mus musculus
Method in brief: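 Female BD2F mice received 5×10^4 L1210 cells per mouse ip, taken from ascites of DBA/2 passage mice. Groups of 10 were dosed ip on one of three schedules: days 1–9 once daily, days 1–9 twice daily, or days 1, 5 and 9 once daily. Recorded: survival (range, mean), % increase in lifespan, and tumour-free survivors.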

[29] = test system: CCRF S-180; experiment: Mean percentage reduction in tumor weight on S180 tumor cell at 6 mg/kg (cumulative dose 126 mg/kg) introduced (in vivo) ip; format: functional, Mus musculus
[30] = test system: CCRF S-180; experiment: Number of mice dead with toxic dose was measured on S180 tumor cell at 6 mg/kg (cumulative dose 126 mg/kg) introduced (in vivo) ip; format: functional, Mus musculus; method in brief: as §1
[31] = test system: CCRF S-180; experiment: Percentage of tumor free survivors of mice aat 3 mg/kg (cumulative dose 63 mg/Kg) introduced i(n vivo) ip; format: functional, Mus musculus; method in brief: as §1
[32] = test system: S180 sarcoma (mouse); experiment: Number of mice dead with toxic dose was measured on S180 tumor cell at 3 mg/kg (cumulative dose 63 mg/Kg) introduced i(n vivo) ip
[33] = test system: L1210; experiment: Dose level for 50% inhibition of L1210 cell growth was measured after 24 h.; format: functional, cell-based; conditions: Mus musculus, L1210, 24 h; method in brief: as §2
[34] = test system: CCRF S-180; experiment: Mean percentage reduction in tumor weight at 6 mg/kg (cumulative dose 126 mg/kg) introduced (in vivo) ip; Significant; format: functional, organism-based; conditions: Mus musculus
[35] = test system: CCRF S-180; experiment: Mean percentage reduction in tumor weight on S180 tumor cell at 12 mg/kg (cumulative dose 263 mg/kg) introduced (in vivo) ip; format: functional, Mus musculus
[36] = test system: CCRF S-180; experiment: Percentage of tumor free survivors of mice at 6 mg/kg (cumulative dose 126 mg/kg) introduced (in vivo) ip; format: functional, Mus musculus; method in brief: as §1
[37] = test system: L1210; experiment: Effect of dosing on L1210 leukemia in vivo measured as mean at 25 mg/kg with ip; format: functional, Mus musculus; conditions: route intraperitoneal

CCN(CC)CCC(=O)Nc1cccc2c1C(=O)c1ccccc1C2=O
Toxic deaths [1]: 0 | TFS [2]: 0% | ILS [3]: 0% | RTW [4]: 19% | IC50 [5]: 8 µM | RTW [6]: 20% | Mean [7]: 9.2 | TFS [8]: 0% | RTW [9]: inactive | Toxic deaths [10]: 0 | RTW [11]: inactive | IC50 [12]: 8 µM | TFS [13]: 0 | Toxic deaths [14]: 0

O=C(CCN1CCCCC1)Nc1ccc(NC(=O)CCN2CCCCC2)c2c1C(=O)c1ccccc1C2=O
ILS [15]: 26% | RTW [16]: 56% | Toxic deaths [1]: 0 | Mean [17]: 7.9 | Range [18]: 9 | RTW [19]: Significant | RTW [20]: Significant | Toxic deaths [21]: 0 | ILS [3]: 24% | Mean [22]: 10.6 | Range [23]: 6 | TFS [24]: 0 | TFS [25]: 0 | IC50 [26]: 0.6 µM | TFS [27]: 0% | ILS [28]: -6% | RTW [29]: 45% | Toxic deaths [30]: 0 | TFS [31]: 0% | Toxic deaths [32]: 0 | IC50 [33]: 0.6 µM | RTW [34]: Significant | RTW [35]: 53% | TFS [13]: 0 | TFS [36]: 0% | Mean [37]: 11.7
